Measured values from ChEMBL document CHEMBL5058577, “EUbOPEN Chemogenomics Library 2 (Multiplex)” (2022).

System: HEK-293T
Assay: Multiplex assay against HEK293T
Format: toxicity, cell-based
Details: human
Outline: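 Phenotypes for tubulin, mitochondrial mass and membrane permeability are expressed as per cents of healthy-nucleus cells. Cells were stained live at seeding with Hoechst33342, BioTracker Green Microtubule Cytoskeleton Dye, MitoTracker Red and Annexin V Alexa Fluor 680, then imaged after compound addition on a CQ1 microscope at 37°C and 5% CO2. Machine-learning gating in CellPathfinder separated Hoechst high-intensity objects from normal cells, divided normal cells by nuclear state (healthy, pyknosed, fragmented) and divided pyknosed cells into mitotic or apoptotic.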

[1] = 12 h, 1 µM, compound concentration 1 uM, replicate 1
[2] = 12 h, 1 µM, compound concentration 1 uM, replicate 2
[3] = 12 h, 10 µM, compound concentration 10 uM, replicate 1
[4] = 12 h, 10 µM, compound concentration 10 uM, replicate 2
[5] = 24 h, 1 µM, compound concentration 1 uM, replicate 1
[6] = 24 h, 1 µM, compound concentration 1 uM, replicate 2
[7] = 24 h, 10 µM, compound concentration 10 uM, replicate 1
[8] = 24 h, 10 µM, compound concentration 10 uM, replicate 2
[9] = 48 h, 1 µM, compound concentration 1 uM, replicate 1
[10] = 48 h, 1 µM, compound concentration 1 uM, replicate 2
[11] = 48 h, 10 µM, compound concentration 10 uM, replicate 1
[12] = 48 h, 10 µM, compound concentration 10 uM, replicate 2

Compound: CCCCC(=O)N(Cc1ccc(-c2ccccc2-c2nnn[nH]2)cc1)[C@H](C(=O)O)C(C)C
- Population Apoptotic (%) [1]: 44%
- Population Fragmented Nuclei (%) [1]: 7%
- Population Healthy Nuclei (%) [1]: 80%
- Population Hoechst High Intensity Objects (%) [1]: 9%
- Population Membrane Permeable-Phenotype (%) [1]: 0%
- Population Mitochondria Different-Phenotype (%) [1]: 36%
- Population Mitotic Cells (%) [1]: 55%
- Population Normal (%) [1]: 90%
- Population Pyknosed Nuclei (%) [1]: 12%
- Population Tubulin-Different-Phenotype (%) [1]: 16%
- Total Cell Count [1]: 469
- Population Apoptotic (%) [2]: 40%
- Population Fragmented Nuclei (%) [2]: 6%
- Population Healthy Nuclei (%) [2]: 74%
- Population Hoechst High Intensity Objects (%) [2]: 11%
- Population Mitochondria Different-Phenotype (%) [2]: 49%
- Population Mitotic Cells (%) [2]: 59%
- Population Normal (%) [2]: 88%
- Population Pyknosed Nuclei (%) [2]: 18%
- Population Tubulin-Different-Phenotype (%) [2]: 21%
- Total Cell Count [2]: 290
- Population Apoptotic (%) [3]: 21%
- Population Fragmented Nuclei (%) [3]: 7%
- Population Healthy Nuclei (%) [3]: 83%
- Population Hoechst High Intensity Objects (%) [3]: 5%
- Population Membrane Permeable-Phenotype (%) [3]: 0%
- Population Mitochondria Different-Phenotype (%) [3]: 30%
- Population Mitotic Cells (%) [3]: 78%
- Population Normal (%) [3]: 94%
- Population Pyknosed Nuclei (%) [3]: 8%
- Population Tubulin-Different-Phenotype (%) [3]: 19%
- Total Cell Count [3]: 507
- Population Apoptotic (%) [4]: 51%
- Population Fragmented Nuclei (%) [4]: 5%
- Population Healthy Nuclei (%) [4]: 81%
- Population Hoechst High Intensity Objects (%) [4]: 10%
- Population Mitochondria Different-Phenotype (%) [4]: 63%
- Population Mitotic Cells (%) [4]: 48%
- Population Normal (%) [4]: 89%
- Population Pyknosed Nuclei (%) [4]: 13%
- Total Cell Count [4]: 310
- Population Apoptotic (%) [5]: 30%
- Population Fragmented Nuclei (%) [5]: 11%
- Population Healthy Nuclei (%) [5]: 78%
- Population Hoechst High Intensity Objects (%) [5]: 5%
- Population Membrane Permeable-Phenotype (%) [5]: 0%
- Population Mitochondria Different-Phenotype (%) [5]: 21%
- Population Mitotic Cells (%) [5]: 70%
- Population Normal (%) [5]: 94%
- Population Pyknosed Nuclei (%) [5]: 10%
- Population Tubulin-Different-Phenotype (%) [5]: 12%
- Total Cell Count [5]: 630
- Population Apoptotic (%) [6]: 32%
- Population Fragmented Nuclei (%) [6]: 9%
- Population Healthy Nuclei (%) [6]: 82%
- Population Hoechst High Intensity Objects (%) [6]: 6%
- Population Mitochondria Different-Phenotype (%) [6]: 26%
- Population Mitotic Cells (%) [6]: 67%
- Population Normal (%) [6]: 93%
- Population Pyknosed Nuclei (%) [6]: 8%
- Total Cell Count [6]: 429
- Population Apoptotic (%) [7]: 20%
- Population Fragmented Nuclei (%) [7]: 9%
- Population Healthy Nuclei (%) [7]: 82%
- Population Hoechst High Intensity Objects (%) [7]: 5%
- Population Membrane Permeable-Phenotype (%) [7]: 0%
- Population Mitochondria Different-Phenotype (%) [7]: 19%
- Population Mitotic Cells (%) [7]: 79%
- Population Normal (%) [7]: 94%
- Population Pyknosed Nuclei (%) [7]: 7%
- Population Tubulin-Different-Phenotype (%) [7]: 11%
- Total Cell Count [7]: 663
- Population Apoptotic (%) [8]: 35%
- Population Hoechst High Intensity Objects (%) [8]: 7%
- Population Mitochondria Different-Phenotype (%) [8]: 30%
- Population Mitotic Cells (%) [8]: 64%
- Population Normal (%) [8]: 92%
- Population Tubulin-Different-Phenotype (%) [8]: 13%
- Total Cell Count [8]: 420
- Population Apoptotic (%) [9]: 18%
- Population Fragmented Nuclei (%) [9]: 13%
- Population Healthy Nuclei (%) [9]: 80%
- Population Hoechst High Intensity Objects (%) [9]: 2%
- Population Membrane Permeable-Phenotype (%) [9]: 1%
- Population Mitochondria Different-Phenotype (%) [9]: 12%
- Population Mitotic Cells (%) [9]: 81%
- Population Normal (%) [9]: 97%
- Population Pyknosed Nuclei (%) [9]: 5%
- Population Tubulin-Different-Phenotype (%) [9]: 7%
- Total Cell Count [9]: 1024
- Population Apoptotic (%) [10]: 19%
- Population Fragmented Nuclei (%) [10]: 14%
- Population Healthy Nuclei (%) [10]: 79%
- Population Hoechst High Intensity Objects (%) [10]: 3%
- Population Membrane Permeable-Phenotype (%) [10]: 0%
- Population Mitochondria Different-Phenotype (%) [10]: 16%
- Population Mitotic Cells (%) [10]: 80%
- Population Normal (%) [10]: 96%
- Population Pyknosed Nuclei (%) [10]: 6%
- Population Tubulin-Different-Phenotype (%) [10]: 9%
- Total Cell Count [10]: 653
- Population Apoptotic (%) [11]: 14%
- Population Fragmented Nuclei (%) [11]: 14%
- Population Healthy Nuclei (%) [11]: 81%
- Population Hoechst High Intensity Objects (%) [11]: 1%
- Population Membrane Permeable-Phenotype (%) [11]: 2%
- Population Mitochondria Different-Phenotype (%) [11]: 8%
- Population Mitotic Cells (%) [11]: 85%
- Population Normal (%) [11]: 98%
- Population Pyknosed Nuclei (%) [11]: 3%
- Population Tubulin-Different-Phenotype (%) [11]: 8%
- Total Cell Count [11]: 1205
- Population Apoptotic (%) [12]: 15%
- Population Healthy Nuclei (%) [12]: 78%
- Population Hoechst High Intensity Objects (%) [12]: 2%
- Population Membrane Permeable-Phenotype (%) [12]: 0%
- Population Mitochondria Different-Phenotype (%) [12]: 17%
- Population Mitotic Cells (%) [12]: 84%
- Population Normal (%) [12]: 97%
- Population Pyknosed Nuclei (%) [12]: 7%
- Total Cell Count [12]: 623

Compound: CN1CCN(c2cc(-c3ccccc3)nc(N)n2)CC1
- Population Apoptotic (%) [1]: 40%
- Population Fragmented Nuclei (%) [1]: 8%
- Population Healthy Nuclei (%) [1]: 79%
- Population Hoechst High Intensity Objects (%) [1]: 6%
- Population Membrane Permeable-Phenotype (%) [1]: 0%
- Population Mitochondria Different-Phenotype (%) [1]: 35%
- Population Mitotic Cells (%) [1]: 60%
- Population Normal (%) [1]: 93%
- Population Pyknosed Nuclei (%) [1]: 11%
- Population Tubulin-Different-Phenotype (%) [1]: 21%
- Total Cell Count [1]: 383
- Population Apoptotic (%) [2]: 34%
- Population Fragmented Nuclei (%) [2]: 5%
- Population Healthy Nuclei (%) [2]: 84%
- Population Mitochondria Different-Phenotype (%) [2]: 48%
- Population Mitotic Cells (%) [2]: 65%
- Population Pyknosed Nuclei (%) [2]: 10%
- Population Tubulin-Different-Phenotype (%) [2]: 16%
- Total Cell Count [2]: 354
- Population Apoptotic (%) [3]: 23%
- Population Fragmented Nuclei (%) [3]: 7%
- Population Healthy Nuclei (%) [3]: 82%
- Population Hoechst High Intensity Objects (%) [3]: 7%
- Population Membrane Permeable-Phenotype (%) [3]: 0%
- Population Mitochondria Different-Phenotype (%) [3]: 46%
- Population Mitotic Cells (%) [3]: 76%
- Population Normal (%) [3]: 92%
- Population Pyknosed Nuclei (%) [3]: 9%
- Population Tubulin-Different-Phenotype (%) [3]: 30%
- Total Cell Count [3]: 416
- Population Apoptotic (%) [4]: 36%
- Population Fragmented Nuclei (%) [4]: 6%
- Population Healthy Nuclei (%) [4]: 81%
- Population Hoechst High Intensity Objects (%) [4]: 10%
- Population Mitochondria Different-Phenotype (%) [4]: 63%
- Population Mitotic Cells (%) [4]: 63%
- Population Normal (%) [4]: 89%
- Population Pyknosed Nuclei (%) [4]: 12%
- Population Tubulin-Different-Phenotype (%) [4]: 20%
- Total Cell Count [4]: 296
- Population Apoptotic (%) [5]: 20%
- Population Fragmented Nuclei (%) [5]: 9%
- Population Healthy Nuclei (%) [5]: 79%
- Population Hoechst High Intensity Objects (%) [5]: 4%
- Population Membrane Permeable-Phenotype (%) [5]: 1%
- Population Mitochondria Different-Phenotype (%) [5]: 16%
- Population Mitotic Cells (%) [5]: 79%
- Population Normal (%) [5]: 95%
- Population Pyknosed Nuclei (%) [5]: 11%
- Population Tubulin-Different-Phenotype (%) [5]: 12%
- Total Cell Count [5]: 488
- Population Apoptotic (%) [6]: 36%
- Population Healthy Nuclei (%) [6]: 82%
- Population Mitochondria Different-Phenotype (%) [6]: 24%
- Population Mitotic Cells (%) [6]: 63%
- Population Pyknosed Nuclei (%) [6]: 8%
- Population Tubulin-Different-Phenotype (%) [6]: 8%
- Total Cell Count [6]: 480
- Population Apoptotic (%) [7]: 44%
- Population Fragmented Nuclei (%) [7]: 13%
- Population Healthy Nuclei (%) [7]: 75%
- Population Hoechst High Intensity Objects (%) [7]: 6%
- Population Membrane Permeable-Phenotype (%) [7]: 0%
- Population Mitochondria Different-Phenotype (%) [7]: 32%
- Population Mitotic Cells (%) [7]: 55%
- Population Normal (%) [7]: 93%
- Population Pyknosed Nuclei (%) [7]: 11%
- Population Tubulin-Different-Phenotype (%) [7]: 19%
- Total Cell Count [7]: 577
- Population Apoptotic (%) [8]: 34%
- Population Fragmented Nuclei (%) [8]: 9%
- Population Healthy Nuclei (%) [8]: 79%
- Population Hoechst High Intensity Objects (%) [8]: 9%
- Population Mitochondria Different-Phenotype (%) [8]: 50%
- Population Mitotic Cells (%) [8]: 65%
- Population Normal (%) [8]: 90%
- Population Tubulin-Different-Phenotype (%) [8]: 17%
- Total Cell Count [8]: 378
- Population Apoptotic (%) [9]: 23%
- Population Fragmented Nuclei (%) [9]: 13%
- Population Healthy Nuclei (%) [9]: 78%
- Population Hoechst High Intensity Objects (%) [9]: 1%
- Population Membrane Permeable-Phenotype (%) [9]: 1%
- Population Mitochondria Different-Phenotype (%) [9]: 12%
- Population Mitotic Cells (%) [9]: 76%
- Population Normal (%) [9]: 98%
- Population Pyknosed Nuclei (%) [9]: 7%
- Population Tubulin-Different-Phenotype (%) [9]: 12%
- Total Cell Count [9]: 745
- Population Apoptotic (%) [10]: 14%
- Population Healthy Nuclei (%) [10]: 80%
- Population Hoechst High Intensity Objects (%) [10]: 2%
- Population Membrane Permeable-Phenotype (%) [10]: 0%
- Population Mitochondria Different-Phenotype (%) [10]: 14%
- Population Mitotic Cells (%) [10]: 85%
- Population Normal (%) [10]: 97%
- Population Pyknosed Nuclei (%) [10]: 6%
- Population Tubulin-Different-Phenotype (%) [10]: 9%
- Total Cell Count [10]: 804
- Population Apoptotic (%) [11]: 16%
- Population Fragmented Nuclei (%) [11]: 17%
- Population Healthy Nuclei (%) [11]: 75%
- Population Hoechst High Intensity Objects (%) [11]: 3%
- Population Membrane Permeable-Phenotype (%) [11]: 0%
- Population Mitochondria Different-Phenotype (%) [11]: 25%
- Population Mitotic Cells (%) [11]: 83%
- Population Normal (%) [11]: 96%
- Population Pyknosed Nuclei (%) [11]: 6%
- Population Tubulin-Different-Phenotype (%) [11]: 14%
- Total Cell Count [11]: 861
- Population Apoptotic (%) [12]: 27%
- Population Fragmented Nuclei (%) [12]: 13%
- Population Healthy Nuclei (%) [12]: 81%
- Population Membrane Permeable-Phenotype (%) [12]: 1%
- Population Mitochondria Different-Phenotype (%) [12]: 24%
- Population Mitotic Cells (%) [12]: 72%
- Population Pyknosed Nuclei (%) [12]: 4%
- Population Tubulin-Different-Phenotype (%) [12]: 11%
- Total Cell Count [12]: 645
